For two molecules, EC50 and Emax results are on record in ChEMBL document CHEMBL4325822, “Discovery of a tetrazolyl β-carboline with in vitro and in vivo osteoprotective activity under estrogen-deficient conditions” (Medchemcomm, 2018).

Test [1] in a line: Induction of osteoblast differentiation in Sprague-Dawley rat calvarial osteoblasts assessed as alkaline phosphatase activity after 48 hrs using PNPP as substrate by spectrophotometric method. It is filed as functional, cell-based. To be noted: Rattus norvegicus, Sprague-Dawley, Calvarial osteoblast, 48 h; read-out: EC50. Summed up: (§1)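 Calvarial osteoblasts at 2 × 10³ cells/well. Treated 48 h with varied concentrations in differentiation medium (5% charcoal-treated FBS, 10 mM β-glycerophosphate, 50 µg·mL⁻¹ ascorbic acid). Total ALP read with PNPP substrate at 405 nm. Cell-free wells check for compound interference with substrate or absorbance.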

Test [2] can be described thus: Induction of osteoblast differentiation in Sprague-Dawley rat calvarial osteoblasts assessed as alkaline phosphatase activity at 1 nM after 48 hrs using PNPP as substrate by spectrophotometric method relative to control. It is filed as functional. In short, it runs like this: as §1
A short description of test [3]: Induction of osteoblast differentiation in Sprague-Dawley rat calvarial osteoblasts assessed as alkaline phosphatase activity at 10 pM after 48 hrs using PNPP as substrate by spectrophotometric method relative to control. It is filed as functional. In short, it runs like this:
as §1

Turning to `COC(=O)c1cc2c([nH]c3ccccc32)c(C=O)n1`, in test [1], the concentration giving a half-maximal response (EC50) turned out to be 545 nM. The maximal response (Emax) at 0.001 µM in test [2] stood at 24%.

For the molecule `COC(=O)c1cc2c([nH]c3ccccc32)c(C(c2nnnn2C2CCCCC2)N2CCN(C)CC2)n1` (centres undefined), the half-maximal effective concentration (EC50) in test [1] was 530 nM. Also, the Emax at 10 pM in test [3] is 30%.
